# Data taken from ChEMBL document CHEMBL1921792, “Synthesis and anticonvulsant activity of trans- and cis-2-(2,6-dimethylphenoxy)-N-(2- or 4-hydroxycyclohexyl)acetamides and their amine analogs” (Bioorg Med Chem, 2011).
# Columns and labels:
# [1] = Neurotoxicity in ip dosed mouse assessed as inability to maintain equilibrium on rotarod by rotarod test; assay type: toxicity, organism-based; conditions: in vivo
# Summary of the method: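 Mice dosed ip with a suspension in 0.5% methylcellulose, then placed on a 1 inch knurled plastic rod rotating at 6 rpm. Toxicity = failure to keep equilibrium for at least 1 min in each of three trials.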
# Mus musculus [2] = assay: Neurotoxicity in mouse assessed as inability to maintain equilibrium on rotarod at 300 mg/kg, ip after 0.5 hrs by rotarod test; assay type: toxicity, organism-based; design: dose 300 mg/kg, route intraperitoneal; conditions: in vivo
# Summary of the method: (§1)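 Drug given ip to mice as a suspension in 0.5% methylcellulose. At the stated time after dosing, each mouse was placed on a 1 inch knurled rod turning at 6 rpm. Neurotoxicity = inability to stay balanced at least 1 min in each of three trials. Scored as animals toxic/animals tested in small groups.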
# Rattus norvegicus [3] = assay: Neurotoxicity in rat assessed as neurological deficit at 500 mg/kg, po after 4 hrs; assay type: toxicity, organism-based; design: dose 500 mg/kg, route oral; conditions: in vivo
# Summary of the method: (§2)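 Rats dosed orally with test agent suspended in 0.5% methylcellulose and observed for up to 24 h (time-to-peak-effect design). Neurological deficit was scored as ataxia with loss of placing response and muscle tone. Two rats per dose per time point; results given as number toxic/number tested.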
# [4] = Neurotoxicity in po dosed rat assessed as neurological deficit […]; assay type: toxicity, organism-based; conditions: in vivo
# Summary of the method: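 Rats dosed orally with a suspension in 0.5% methylcellulose. Neurological deficit judged by ataxia and loss of placing response and muscle tone.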
# Mus musculus [5] = organism: Mus musculus; assay: Protective index, ratio of TD50 for neurotoxicity in mouse to ED50 for inhibition of maximal electroshock-induced seizures in mouse; assay type: functional
# Rattus norvegicus [6] = assay: Neurotoxicity in rat assessed as neurological deficit at 250 mg/kg, po after 1 hr; assay type: toxicity, organism-based; design: dose 250 mg/kg, route oral; conditions: in vivo
# Summary of the method: (§3)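 Rats given the compound, suspended in 0.5% methylcellulose, by the stated route and dose. Neurological deficit was recorded at the listed times as ataxia and loss of placing response and muscle tone. Reported as number of rats showing toxicity/number tested.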
# Mus musculus [7] = assay: Neurotoxicity in mouse assessed as inability to maintain equilibrium on rotarod at 130 mg/kg, ip after 0.5 hrs using rotarod test; assay type: toxicity, organism-based; design: dose 130 mg/kg, route intraperitoneal; conditions: in vivo; summary of the method: as §1
# Rattus norvegicus [8] = assay: Neurotoxicity in rat assessed as neurological deficit at 30 mg/kg, po after 2 hrs […]; assay type: toxicity, organism-based; design: dose 30 mg/kg, route oral; conditions: in vivo; summary of the method: as §3
# Rattus norvegicus [9] = assay: Neurotoxicity in rat assessed as neurological deficit at 62.5 mg/kg, po after 2 hrs; assay type: toxicity, organism-based; design: dose 62.5 mg/kg, route oral; conditions: in vivo; summary of the method: as §2
# Mus musculus [10] = assay: Neurotoxicity in mouse assessed as inability to maintain equilibrium on rotarod at 130 mg/kg, ip after 2 hrs using rotarod test; assay type: toxicity, organism-based; design: dose 130 mg/kg, route intraperitoneal; conditions: in vivo; summary of the method: as §1
# Rattus norvegicus [11] = assay: Neurotoxicity in rat assessed as neurological deficit at 500 mg/kg, po after 2 hrs; assay type: toxicity, organism-based; design: dose 500 mg/kg, route oral; conditions: in vivo; summary of the method: as §3
# Rattus norvegicus [12] = assay: Neurotoxicity in rat assessed as neurological deficit at 250 mg/kg, po after 8 hrs; assay type: toxicity, organism-based; design: dose 250 mg/kg, route oral; conditions: in vivo; summary of the method: as §3
# Rattus norvegicus [13] = assay: Neurotoxicity in rat assessed as neurological deficit at 30 mg/kg, po after 0.25 hrs […]; assay type: toxicity, organism-based; design: dose 30 mg/kg, route oral; conditions: in vivo; summary of the method: as §3
# Rattus norvegicus [14] = assay: Neurotoxicity in rat assessed as neurological deficit at 62.5 mg/kg, po after 1 hr; assay type: toxicity, organism-based; design: dose 62.5 mg/kg, route oral; conditions: in vivo; summary of the method: as §2
# Rattus norvegicus [15] = assay: Neurotoxicity in rat assessed as neurological deficit at 250 mg/kg, po after 0.25 hrs; assay type: toxicity, organism-based; design: dose 250 mg/kg, route oral; conditions: in vivo; summary of the method: as §3
# Rattus norvegicus [16] = assay: Neurotoxicity in rat assessed as neurological deficit at 62.5 mg/kg, po after 4 hrs; assay type: toxicity, organism-based; design: dose 62.5 mg/kg, route oral; conditions: in vivo; summary of the method: as §2
# Rattus norvegicus [17] = assay: Neurotoxicity in rat assessed as neurological deficit at 250 mg/kg, po after 6 hrs; assay type: toxicity, organism-based; design: dose 250 mg/kg, route oral; conditions: in vivo; summary of the method: as §3
# Rattus norvegicus [18] = assay: Anticonvulsant activity in po dosed rat assessed as protection against maximal electric shock-induced seizures; assay type: functional
# Mus musculus [19] = assay: Anticonvulsant activity in ip dosed mouse assessed as protection against maximal electric shock-induced seizures; assay type: functional; conditions: Mus musculus, ip; read-out: ED50
# Rattus norvegicus [20] = assay: Neurotoxicity in rat assessed as neurological deficit at 500 mg/kg, po after 6 hrs; assay type: toxicity, organism-based; design: dose 500 mg/kg, route oral; conditions: in vivo; summary of the method: as §2
# Rattus norvegicus [21] = organism: Rattus norvegicus; assay: Protective index, ratio of TD50 for neurotoxicity in rat to ED50 for inhibition of maximal electroshock-induced seizures in rat; assay type: functional
# Rattus norvegicus [22] = assay: Neurotoxicity in rat assessed as neurological deficit at 62.5 mg/kg, po after 0.25 hrs; assay type: toxicity, organism-based; design: dose 62.5 mg/kg, route oral; conditions: in vivo; summary of the method: as §2
# Rattus norvegicus [23] = assay: Neurotoxicity in rat assessed as neurological deficit at 125 mg/kg, po after 6 hrs; assay type: toxicity, organism-based; design: dose 125 mg/kg, route oral; conditions: in vivo; summary of the method: as §3
# Rattus norvegicus [24] = assay: Neurotoxicity in rat assessed as neurological deficit at 125 mg/kg, po after 0.5 hrs; assay type: toxicity, organism-based; design: dose 125 mg/kg, route oral; conditions: in vivo; summary of the method: as §3
# Rattus norvegicus [25] = assay: Neurotoxicity in rat assessed as neurological deficit at 30 mg/kg, po after 1 hr […]; assay type: toxicity, organism-based; design: dose 30 mg/kg, route oral; conditions: in vivo; summary of the method: as §3
# Rattus norvegicus [26] = assay: Neurotoxicity in rat assessed as neurological deficit at 125 mg/kg, po after 4 hrs; assay type: toxicity, organism-based; design: dose 125 mg/kg, route oral; conditions: in vivo; summary of the method: as §3
# Rattus norvegicus [27] = assay: Neurotoxicity in rat assessed as neurological deficit at 125 mg/kg, po after 1 hr; assay type: toxicity, organism-based; design: dose 125 mg/kg, route oral; conditions: in vivo; summary of the method: as §3
compound,measurement,setting,value
Cc1cccc(C)c1OCC(=O)NC1CCCCC1O.Cl (racemic; 1),TD50,[1],106 mg/kg
same,Activity,Mus musculus [2],Toxic
same,Activity,Rattus norvegicus [3],Non-toxic
same,TD50,[4],> 500 mg/kg
same,Ratio TD50/ED50,Mus musculus [5],2.475
same,Activity,Rattus norvegicus [6],Non-toxic
same,Activity,Mus musculus [7],Non-toxic
same,Activity,Rattus norvegicus [8],Non-toxic
same,Activity,Rattus norvegicus [9],Non-toxic
same,Activity,Mus musculus [10],Non-toxic
same,Activity,Rattus norvegicus [11],Non-toxic
same,Activity,Rattus norvegicus [12],Non-toxic
same,Activity,Rattus norvegicus [13],Non-toxic
same,Activity,Rattus norvegicus [14],Non-toxic
same,Activity,Rattus norvegicus [15],Non-toxic
same,Activity,Rattus norvegicus [16],Non-toxic
same,Activity,Rattus norvegicus [17],Non-toxic
same,ED50,Rattus norvegicus [18],23.6 mg/kg
same,ED50,Mus musculus [19],43 mg/kg
same,Activity,Rattus norvegicus [20],Non-toxic
same,Ratio TD50/ED50,Rattus norvegicus [21],>21.218
same,Activity,Rattus norvegicus [22],Non-toxic
same,Activity,Rattus norvegicus [23],Non-toxic
same,Activity,Rattus norvegicus [24],Non-toxic
same,Activity,Rattus norvegicus [25],Non-toxic
same,Activity,Rattus norvegicus [26],Non-toxic
same,Activity,Rattus norvegicus [27],Non-toxic
